Experimental data: ChEMBL document CHEMBL4014310, “Selective IKur Inhibitors for the Potential Treatment of Atrial Fibrillation: Optimization of the Phenyl Quinazoline Series Leading to Clinical Candidate 5-[5-Phenyl-4-(pyridin-2-ylmethylamino)quinazolin-2-yl]pyridine-3-sulfonamide” (J Med Chem, 2017); call rule not given here

What was measured:
[1] = AUC in rat at 2 mg/kg, iv or 5 mg/kg, po; type: ADME, organism-based; conditions: in vivo
Outline: (§1)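 Single-dose PK study in mouse and rat (2 mg/kg iv, 5 mg/kg po), cynomolgus monkey (1 mg/kg iv and po) and dog (0.1 mg/kg iv, 1 mg/kg po). Dosing vehicle was 1:4:5 EtOH/propylene glycol/PEG400. Clearance, Vss, half-life, Cmax, Tmax, AUC (μM h) and oral %F were derived from plasma levels.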

[2] = Tmax in mouse at 2 mg/kg, iv or 5 mg/kg, po; type: ADME, organism-based; conditions: in vivo
Outline: (§2)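 Single-dose PK in mouse and rat (2 mg/kg iv, 5 mg/kg po), cynomolgus monkey (1 mg/kg iv and po) and dog (0.1 mg/kg iv, 1 mg/kg po). Dosing vehicle was 1:4:5 EtOH/propylene glycol/PEG400. Parameters reported: clearance, Vss, half-life, Cmax, Tmax, AUC and oral bioavailability.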

[3] = Oral bioavailability in mouse at 5 mg/kg; type: ADME, organism-based; conditions: in vivo; outline: as §2
[4] = Plasma concentration in methoxamine-sensitised rabbit at 3 mg/kg, iv administered as 10 mins infusion; type: ADME, organism-based, Oryctolagus cuniculus
[5] = AUC in cynomolgus monkey at 1 mg/kg, iv or 1 mg/kg, po; type: ADME, organism-based, Macaca fascicularis; conditions: in vivo; outline: as §1
[6] = biological target: Potassium voltage-gated channel subfamily A member 5 (Homo sapiens, UniProt P22460); test: Inhibition of recombinant human Kv1.5 expressed in mouse L929 cells by patch clamp assay; type: cell-based
Sequence of Potassium voltage-gated channel subfamily A member 5 (P22460 whole entry): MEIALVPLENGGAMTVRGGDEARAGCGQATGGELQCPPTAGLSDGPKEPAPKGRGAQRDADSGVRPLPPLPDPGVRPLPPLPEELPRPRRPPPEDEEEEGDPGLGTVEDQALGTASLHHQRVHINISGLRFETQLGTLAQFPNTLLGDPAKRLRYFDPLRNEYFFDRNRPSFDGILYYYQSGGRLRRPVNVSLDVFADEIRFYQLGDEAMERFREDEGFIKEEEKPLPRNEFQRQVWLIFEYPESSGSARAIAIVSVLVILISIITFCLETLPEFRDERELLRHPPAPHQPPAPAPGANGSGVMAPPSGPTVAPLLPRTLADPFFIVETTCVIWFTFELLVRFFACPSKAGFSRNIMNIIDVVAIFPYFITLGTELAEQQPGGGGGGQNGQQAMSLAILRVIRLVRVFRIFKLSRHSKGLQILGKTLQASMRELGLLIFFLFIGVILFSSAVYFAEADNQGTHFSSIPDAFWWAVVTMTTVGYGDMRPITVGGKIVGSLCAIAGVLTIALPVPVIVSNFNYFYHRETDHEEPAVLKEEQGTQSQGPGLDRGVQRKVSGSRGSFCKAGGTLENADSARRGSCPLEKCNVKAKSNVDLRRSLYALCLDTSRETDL
Outline: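 Whole-cell patch clamp of IKur current in mouse L-929 cells transfected with human KV1.5 and stably expressing the channel.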

[7] = Plasma concentration in methoxamine-sensitised rabbit at 1 mg/kg, iv administered as 30 mins infusion; type: ADME, organism-based, Oryctolagus cuniculus
[8] = test system: Rhesus monkey; test: Drug absorption in monkey famotidine model at 10 mg/kg; type: ADME, organism-based, Macaca mulatta; conditions: in vivo
[9] = test system: Plasma; test: Plasma concentration in pacing-induced mongrel dog heart failure model at 0.3 mg/kg, po; type: ADME, organism-based, Canis lupus familiaris; conditions: in vivo
Outline: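 Simultaneous atrio-ventricular pacing dog model used to measure AF inducibility. Dogs were dosed orally at 0.1 mg/kg (n = 5) or 0.3 mg/kg (n = 6) in 10% EtOH/40% propylene glycol/50% PEG 400, and plasma concentration was measured alongside AF inductions and QTc.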

[10] = Tmax in cynomolgus monkey at 1 mg/kg, iv or 1 mg/kg, po; type: ADME, organism-based, Macaca fascicularis; conditions: in vivo; outline: as §2
[11] = Clearance in rat at 2 mg/kg, iv or 5 mg/kg, po; type: ADME, organism-based; conditions: in vivo; outline: as §1
[12] = Half life in cynomolgus monkey at 1 mg/kg, iv or 1 mg/kg, po; type: ADME, organism-based, Macaca fascicularis; conditions: in vivo; outline: as §1
[13] = test system: Oryctolagus cuniculus; test: Antiatrial fibrillation activity in methoxamine-sensitised rabbit assessed as plasma concentration required to show increase in atrial effective refractory period at 0.17 mg/kg, iv administered as 1 min infusion; type: functional, organism-based
Outline: (§3)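 Rabbit, iv infusion of compound in DMF (0.17 mg/mL) with a 0.17 mg/kg maintenance dose. AERP was normalized to DMF vehicle, with time counted from the start of the maintenance infusion. Tissues were collected after 30 min. n = 3 rabbits; means ± standard error.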

[14] = test system: Oryctolagus cuniculus; test: Antiatrial fibrillation activity in methoxamine-sensitised rabbit assessed as increase in atrial effective refractory period at 3 mg/kg, iv administered as 10 mins infusion relative to control; type: functional
Outline: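 Rabbit, iv dosing at 1 or 3 mg/kg. AERP was measured at 10, 20 and 30 min time points as % prolongation, and plasma compound concentration was measured at the same time points and correlated with the AERP change.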

[15] = Clearance in dog at 0.1 mg/kg, iv or 1 mg/kg, po; type: ADME, organism-based, Canis lupus familiaris; conditions: in vivo; outline: as §1
[16] = Ratio of drug level in Sprague-Dawley rat brain to plasma at 3 mg/kg, iv administered as 10 mins infusion by LC-MS/MS analysis; type: ADME, organism-based; conditions: brain and plasma, read-out: BPR
[17] = Cmax in rat at 2 mg/kg, iv or 5 mg/kg, po; type: ADME, organism-based; conditions: in vivo; outline: as §1
[18] = test system: Canis familiaris; test: Effect on QTc interval in pacing-induced mongrel dog heart failure model at 0.1 to 0.3 mg/kg, po; type: organism-based, Canis lupus familiaris; conditions: in vivo
Outline: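 Simultaneous atrio-ventricular pacing dog model of atrial arrhythmia. Compound was given orally at 0.1 or 0.3 mg/kg in 10% EtOH/40% propylene glycol/50% PEG 400. AF inducibility was scored as mean number of AF inductions and total AF duration, with QTc monitored and plasma concentration measured. n = 7 control, 5 (0.1 mg/kg) and 6 (0.3 mg/kg) dogs.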

[19] = Inhibition of sodium channel (unknown origin); design: species or system Homo sapiens
[20] = Oral bioavailability in dog at 1 mg/kg; type: ADME, organism-based, Canis lupus familiaris; conditions: in vivo; outline: as §2
[21] = Oral bioavailability in rat at 5 mg/kg using crystalline form; type: ADME, organism-based; conditions: in vivo
[22] = AUC in dog at 0.1 mg/kg, iv or 1 mg/kg, po; type: ADME, organism-based, Canis lupus familiaris; conditions: in vivo; outline: as §1
[23] = Oral bioavailability in cynomolgus monkey at 1 mg/kg; type: ADME, organism-based, Macaca fascicularis; conditions: in vivo; outline: as §1
[24] = test system: Oryctolagus cuniculus; test: Antiatrial fibrillation activity in methoxamine-sensitised rabbit assessed as plasma concentration required to show increase in atrial effective refractory period at 0.17 mg/kg, iv administered as 15 mins infusion; type: functional, organism-based; outline: as §3
[25] = test system: Salmonella typhimurium; test: Genotoxicity in Salmonella typhimurium by Ames test; type: toxicity; conditions: salmonella enterica subsp. enterica serovar typhimurium
[26] = Inhibition of IKs (unknown origin); design: species or system Homo sapiens
[27] = test system: Oryctolagus cuniculus; test: Effect on ventricle effective refractory period in methoxamine-sensitised rabbit at 3 mg/kg, iv administered as 10 to 30 mins infusion; type: ADME, organism-based; conditions: in vivo
[28] = test system: Oryctolagus cuniculus; test: Antiatrial fibrillation activity in methoxamine-sensitised rabbit assessed as increase in atrial effective refractory period at 0.17 mg/kg, iv administered as 30 mins infusion relative to control; type: functional; outline: as §3
[29] = Plasma concentration in methoxamine-sensitised rabbit at 1 mg/kg, iv administered as 20 mins infusion; type: ADME, organism-based, Oryctolagus cuniculus
[30] = Plasma concentration in methoxamine-sensitised rabbit at 3 mg/kg, iv administered as 30 mins infusion; type: ADME, organism-based, Oryctolagus cuniculus

AUC [1]: 49 µM·h
Tmax [2]: 0.5 h
bioavailability [3]: 100%
AUC [5]: 11 µM·h
IC50 [6]: 0.046 to 0.05 µM
Drug absorption [8]: Active
concentration [9]: 1840 nM
Tmax [10]: 4.9 h
clearance [11]: 3.3 mL/min/kg
half-life [12]: 4.6 h
clearance [15]: 0.05 mL/min/kg
Kp at 10 min [16]: 0.1
Cmax [17]: 7900 nM
IC50 [19]: > 10 µM
bioavailability [20]: 64%
bioavailability [21]: 35%
AUC [22]: 590 µM·h
bioavailability [23]: 100%
IC50 [26]: > 10 µM
SMILES: NS(=O)(=O)c1cncc(-c2nc(NCc3ccccn3)c3c(-c4ccccc4)cccc3n2)c1 [BMS-919373]
concentration at 10 min [4]: 2300 nM
concentration at 0.5 h [7]: 1300 nM
Cp [13]: 0.42 µM
Activity [14]: 10.8%
Activity [18]: Non-Toxic
Cp [24]: 0.16 µM
Activity [25]: Non-Toxic
Activity [27]: Non-Toxic
Activity [28]: 12.7%
concentration at 20 min [29]: 1100 nM
concentration at 0.5 h [30]: 3300 nM
